# Experimental data published in ChEMBL document CHEMBL1124947, “Cationic antiprotozoal drugs. Trypanocidal activity of 2-(4'-formylphenyl)imidazo[1,2-a]pyridinium guanylhydrazones and related derivatives of quaternary heteroaromatic compounds” (J Med Chem, 1990).
# Assays:
# Type in all cases: functional
# Mus musculus [1] = experiment: Trypanocidal Activity at I.C.E. value 0.65 when administered subcutaneously.
# Procedure, shortened: (§1)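 Mice, in groups of five per dose, were given a standard inoculum of blood-stage T. rhodesiense that is lethal to all untreated controls, then dosed subcutaneously. Usually 11 dose levels were used (2^n × 0.42 mg/kg).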
# Mus musculus [2] = experiment: Trypanocidal Activity at I.C.E. value 0.47 when administered subcutaneously.
# Procedure, shortened: (§2)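 Blood-stage T. rhodesiense infection came from a standard inoculum lethal to all untreated mice. Drug was given by subcutaneous injection to groups of five mice. Survival beyond 30 days counted as cure. […] Sub-curative doses scored 0, and data were normalized at each dose.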
# Mus musculus [3] = experiment: Trypanocidal Activity at I.C.E. value 0.16 when administered subcutaneously.
# [4] = system: Trypanosoma brucei rhodesiense; experiment: In Vitro measurement of inhibition of thymidine uptake in cell culture of Trypanosoma rhodesiense; details: read-out: ID50 (the source's name)
# Procedure, shortened: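 Parasites harvested from infected rats and incubated 3 h across a drug concentration series, usually 0.1–100 µg/mL. Incorporation of radiolabeled thymidine measured. ID50 is the concentration (µg/mL) producing 50% inhibition.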
# [5] = system: Trypanosoma brucei rhodesiense; experiment: In Vitro measurement of inhibition of leucine uptake in cell culture of Trypanosoma rhodesiense; details: read-out: ID50 (the source's name)
# Procedure, shortened: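 Trypanosomes harvested from infected rats, cultured 3 h with several concentrations of drug, usually 0.1–100 µg/mL. Radiolabeled L-leucine uptake measured. ID50 is the concentration in µg/mL giving 50% inhibition of incorporation.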
# Mus musculus [6] = experiment: Trypanocidal Activity at I.C.E. value 0.36 when administered subcutaneously.
# Mus musculus [7] = experiment: Trypanocidal Activity at I.C.E. value 0.57 when administered perorally.
# Mus musculus [8] = experiment: Trypanocidal Activity at I.C.E. value 0.57 when administered subcutaneously.; procedure, shortened: as §1
# Mus musculus [9] = experiment: Trypanocidal Activity at I.C.E. value 0.44 when administered subcutaneously.; procedure, shortened: as §2
# Mus musculus [10] = experiment: Trypanocidal Activity at I.C.E. value 0.59 when administered subcutaneously.; procedure, shortened: as §1
# Mus musculus [11] = experiment: Trypanocidal Activity at I.C.E. value 0.32 when administered subcutaneously.; procedure, shortened: as §2
# Mus musculus [12] = experiment: Trypanocidal Activity at I.C.E. value 0.67 when administered subcutaneously.; procedure, shortened: as §1
# Mus musculus [13] = experiment: Trypanocidal Activity at I.C.E. value 0.34 when administered subcutaneously.; procedure, shortened: as §2
# Mus musculus [14] = experiment: Trypanocidal Activity at I.C.E. value 0.24 when administered subcutaneously.; procedure, shortened: as §2
# Mus musculus [15] = experiment: Trypanocidal Activity at I.C.E. value 0.71 when administered subcutaneously.; procedure, shortened: as §1
# Mus musculus [16] = experiment: Trypanocidal Activity at I.C.E. value 0.17 when administered subcutaneously.
# Mus musculus [17] = experiment: Trypanocidal Activity at I.C.E. value 0.52 when administered subcutaneously.; procedure, shortened: as §2
structure (smiles),measurement,setting,value
Br.C=CCNC(=N)N/N=C/c1ccc(-c2cn3ccccc3[n+]2C)cc1.[Br-],CD50,Mus musculus [1],0.2 mg/kg
Br.CC/N=C(\NCC)N/N=C/c1ccc(/C=C/c2cn3c(C)cccc3[n+]2C)cc1.[Br-],CD50,Mus musculus [1],0.4 mg/kg
Br.Cc1ccc2n(c1)cc(-c1ccc(/C=N/NC(=N)N3CCOCC3)cc1)[n+]2C.[Br-],CD50,Mus musculus [2],0.8 mg/kg
C[n+]1cscc1COc1ccc(/C=N/NC(=N)N2CCCC2)cc1.Cc1ccc(S(=O)(=O)O)cc1.Cc1ccc(S(=O)(=O)[O-])cc1,CD50,Mus musculus [3],13 mg/kg
same,IC50,[4],2.2 µg/mL
same,IC50,[5],0.7 µg/mL
Br.CC/N=C(\NCC)N/N=C/c1ccc(OCc2cn3cc(C)ccc3[n+]2C)cc1.[Br-],CD50,Mus musculus [6],1.6 mg/kg
Br.Cc1ccc2n(c1)cc(/C=C/c1ccc(/C=N/NC(=N)N)cc1)[n+]2C.[Br-],CD50,Mus musculus [1],0.8 mg/kg
Br.CCNC(=N)N/N=C/c1ccc(-c2cn3ccc(C)cc3[n+]2C)cc1.[Br-],CD50,Mus musculus [7],13 mg/kg
same,CD50,Mus musculus [8],0.1 mg/kg
Br.Cn1cc[n+](C)c1/C=C/c1ccc(/C=N/NC(=N)NO)cc1.[Br-],CD50,Mus musculus [2],0.8 mg/kg
Cc1ccc2n(c1)cc(-c1ccc(/C=N/Nc3nc(N)nc(N)n3)cc1)[n+]2C.[I-],IC50,[4],0.3 µg/mL
same,IC50,[5],> 10 µg/mL
Br.C[n+]1c(-c2ccc(/C=N/NC(=N)N3CCCCC3)cc2)cn2ccccc21.[Br-],CD50,Mus musculus [9],0.8 mg/kg
Br.CCCNC(=N)N/N=C/c1ccc(-c2cn3ccccc3[n+]2C)cc1.[Br-],CD50,Mus musculus [10],0.1 mg/kg
Cc1ccc(S(=O)(=O)[O-])cc1.Cn1cc[n+](C)c1/C=C/c1ccc(/C=N/NC(=O)c2ccc(N)cc2)cc1,CD50,Mus musculus [11],26 mg/kg
Br.CSC(=N)N/N=C/c1ccc(OCc2cn3ccccc3[n+]2C)cc1.[Br-],CD50,Mus musculus [9],26 mg/kg
same,IC50,[4],4.6 µg/mL
same,IC50,[5],3.3 µg/mL
Br.CCNC(=N)N/N=C/c1ccc(OCc2cn3cc(C)ccc3[n+]2C)cc1.[Br-],CD50,Mus musculus [12],0.4 mg/kg
C[n+]1c(COc2ccc(/C=N/NC(=N)N)cc2)cn2cc(C(F)(F)F)ccc21.Cc1ccc(S(=O)(=O)O)cc1.Cc1ccc(S(=O)(=O)[O-])cc1,CD50,Mus musculus [12],6.6 mg/kg
C[n+]1c(-c2ccc(C(N)=S)cc2)cn2ccccc21.Cc1ccc(S(=O)(=O)[O-])cc1,CD50,Mus musculus [13],53 mg/kg
C[n+]1c(-c2ccc(/C=N/NC(N)=S)cc2)cn2ccccc21.Cc1ccc(S(=O)(=O)[O-])cc1,CD50,Mus musculus [14],106 mg/kg
Br.Cc1ccn2cc(-c3ccc(/C=N/NC(=N)NO)cc3)[n+](C)c2c1.[Br-],CD50,Mus musculus [15],0.2 mg/kg
same,IC50,[4],0.9 µg/mL
same,IC50,[5],0.7 µg/mL
Br.C[n+]1c(-c2ccc(/C=N/NC3=NCCCN3)cc2)cn2ccsc21.[Br-],CD50,Mus musculus [2],0.2 mg/kg
Br.C[n+]1c(COc2ccc(/C=N/NC(=N)NO)cc2)cn2ccccc21.[Br-],CD50,Mus musculus [8],0.4 mg/kg
Br.C[n+]1c(-c2ccc(/C=N/NC3=NCCN3)cc2)cn2ccsc21.[Br-],CD50,Mus musculus [9],0.8 mg/kg
same,IC50,[4],0.6 µg/mL
same,IC50,[5],0.8 µg/mL
Br.C[n+]1c(COc2ccc(/C=N/NC(=N)NO)cc2)cn2cc(C(F)(F)F)ccc21.[Br-],CD50,Mus musculus [10],6.6 mg/kg
Br.CCS(=O)(=O)c1ccc2n(c1)cc(-c1ccc(/C=N/NC(=N)N)cc1)[n+]2C.[Br-],CD50,Mus musculus [12],0.8 mg/kg
Br.C[n+]1c(-c2ccc(/C=N/NC3=NCCN3)cc2)c(Br)n2ccccc21.[Br-],CD50,Mus musculus [16],3.3 mg/kg
same,IC50,[4],0.7 µg/mL
same,IC50,[5],0.7 µg/mL
Br.Cc1ccn2cc(COc3ccc(/C=N/NC(=N)N)cc3)[n+](C)c2c1.[Br-],CD50,Mus musculus [7],6.6 mg/kg
same,CD50,Mus musculus [17],0.2 mg/kg
Br.Cc1ccn2cc(-c3ccc(/C=N/NC4=NCCCN4)cc3)[n+](C)c2c1.[Br-],CD50,Mus musculus [7],6.6 mg/kg
same,CD50,Mus musculus [12],0.1 mg/kg
same,IC50,[4],0.7 µg/mL
same,IC50,[5],1.1 µg/mL
Br.Cc1ccn2cc(COc3ccc(/C=N/NC(=N)N4CCCC4)cc3)[n+](C)c2c1.[Br-],CD50,Mus musculus [11],0.4 mg/kg
CCSc1ccc2n(c1)cc(-c1ccc(/C=N/Nc3nc(N)nc(N)n3)cc1)[n+]2C.Cc1ccc(S(=O)(=O)[O-])cc1,CD50,Mus musculus [15],1.6 mg/kg
same,IC50,[4],0.6 µg/mL
same,IC50,[5],> 10 µg/mL
Br.C[n+]1c(-c2ccc(/C=N/NC3=NCCN3)cc2)cn2c1CCCC2.[Br-],CD50,Mus musculus [9],0.4 mg/kg
Br.Cn1cc[n+](C)c1COc1ccc(/C=N/NC(=N)N)cc1.[Br-],CD50,Mus musculus [3],6.6 mg/kg
